Results reported in paper PMC9110138 (Biomedicine & Pharmacotherapy, 2022).

Tests used:
[1] = test system: SARS-CoV-2 pseudoparticles; conditions: cited from earlier work
HSA = conditions: previous investigation; cited from earlier work
human recombinant CYP3A4 = human recombinant CYP3A4 (Homo sapiens, UniProt P08684); conditions: microsomal and recombinant enzyme experiments; cited from earlier work
SARS-CoV-2 = conditions: cited from earlier work; for effect on viral replication in Calu-3 cells: infected with SARS-CoV-2 at MOI 0.001 for 90 min
PHHs = conditions: up to 50 μM, 24 h cytotoxicity assays; cited from earlier work
[2] = test system: human intestinal epithelial cells; conditions: up to 50 μM, 24 h cytotoxicity assays; cited from earlier work
[3] = canavanine, replacing arginine in P2 and P4; cited from earlier work
CYP2D6 = CYP2D6 (Homo sapiens, UniProt P10635); assay: Fluorometric CYP2D6 assay in human hepatic microsomes; type: in vitro ADME; conditions: MI-1851 50 µM; quinidine 3 µM
In short: (§1)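 Human hepatic microsomes were mixed with assay buffer and NADPH-generating system. They were preincubated 15 min at 37 °C with test compound (added solutions 0–250 µM), reference inhibitor or buffer-only background control. A fluorogenic substrate/NADP+ mixture followed, with final protein 10 µg/well. Fluorescence ex/em was 406/468 nm (CYP1A2), 415/502 nm (CYP2C9) and 390/468 nm (CYP2D6). Results are substrate RFU% as mean ± SEM, n = 3 or 4.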

CYP2C9 = CYP2C9 (Homo sapiens, UniProt P11712); assay: Fluorometric CYP2C9 assay in human hepatic microsomes; type: in vitro ADME; conditions: MI-1851 50 µM; tienilic acid 60 µM
In short: as §1

CYP1A2 [4] = target: T1, CYP1A2 (Homo sapiens, UniProt P05177); assay: CYP1A2 luminescent P450-Glo assay in PHHs; type: cell-based; conditions: 2 h; MI-1851 10, 20, 50 and 100 µM; α-naphthoflavone 10 µM
T1 sequence (P05177 1-516): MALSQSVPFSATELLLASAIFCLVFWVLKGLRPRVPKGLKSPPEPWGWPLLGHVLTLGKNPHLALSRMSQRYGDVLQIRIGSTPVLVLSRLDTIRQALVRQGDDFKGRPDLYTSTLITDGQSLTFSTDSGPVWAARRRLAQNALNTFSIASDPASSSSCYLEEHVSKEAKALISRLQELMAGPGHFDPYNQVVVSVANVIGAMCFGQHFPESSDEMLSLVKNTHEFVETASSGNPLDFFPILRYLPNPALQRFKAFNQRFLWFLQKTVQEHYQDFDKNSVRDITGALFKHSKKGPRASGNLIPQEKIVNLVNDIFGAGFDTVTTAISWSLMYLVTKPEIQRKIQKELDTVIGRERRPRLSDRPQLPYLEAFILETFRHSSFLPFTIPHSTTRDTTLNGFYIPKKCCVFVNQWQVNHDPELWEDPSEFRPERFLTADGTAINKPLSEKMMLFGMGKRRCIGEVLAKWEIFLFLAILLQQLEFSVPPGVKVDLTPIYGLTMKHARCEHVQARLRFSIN
In short: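 Cryopreserved primary human hepatocytes were thawed in recovery medium and plated for 6 h in medium with 5% FBS. They were then kept FBS-free on collagen-coated membrane inserts at 37 °C, 5% CO2. Cells were washed in serum-free medium and exposed 2 h to test compound (0–100 µM; freshly diluted from 10 mM DMSO stock). CYP1A2 was read by P450-Glo with luciferin 1A2. Groups were compared by one-way ANOVA/Tukey.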

CYP1A2 [5] = target: T1, CYP1A2; assay: Fluorometric CYP1A2 assay in human hepatic microsomes; type: in vitro ADME; conditions: MI-1851 50 µM; α-naphthoflavone 6 µM
In short: as §1

Sequence of human recombinant CYP3A4 (P08684 whole entry): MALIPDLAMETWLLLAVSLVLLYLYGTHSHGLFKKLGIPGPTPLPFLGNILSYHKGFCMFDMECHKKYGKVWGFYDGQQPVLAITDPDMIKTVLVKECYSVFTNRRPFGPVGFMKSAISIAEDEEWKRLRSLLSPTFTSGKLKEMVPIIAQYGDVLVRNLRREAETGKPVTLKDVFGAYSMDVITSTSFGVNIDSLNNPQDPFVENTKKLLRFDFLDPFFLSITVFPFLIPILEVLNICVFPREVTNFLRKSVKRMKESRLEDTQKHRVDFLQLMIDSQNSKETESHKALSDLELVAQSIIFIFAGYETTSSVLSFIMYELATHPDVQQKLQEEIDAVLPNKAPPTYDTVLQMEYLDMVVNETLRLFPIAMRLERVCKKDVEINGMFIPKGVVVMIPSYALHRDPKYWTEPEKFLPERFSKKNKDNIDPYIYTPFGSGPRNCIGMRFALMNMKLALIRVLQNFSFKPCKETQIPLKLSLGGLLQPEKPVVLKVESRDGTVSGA
Sequence of CYP2C9 (P11712 whole entry): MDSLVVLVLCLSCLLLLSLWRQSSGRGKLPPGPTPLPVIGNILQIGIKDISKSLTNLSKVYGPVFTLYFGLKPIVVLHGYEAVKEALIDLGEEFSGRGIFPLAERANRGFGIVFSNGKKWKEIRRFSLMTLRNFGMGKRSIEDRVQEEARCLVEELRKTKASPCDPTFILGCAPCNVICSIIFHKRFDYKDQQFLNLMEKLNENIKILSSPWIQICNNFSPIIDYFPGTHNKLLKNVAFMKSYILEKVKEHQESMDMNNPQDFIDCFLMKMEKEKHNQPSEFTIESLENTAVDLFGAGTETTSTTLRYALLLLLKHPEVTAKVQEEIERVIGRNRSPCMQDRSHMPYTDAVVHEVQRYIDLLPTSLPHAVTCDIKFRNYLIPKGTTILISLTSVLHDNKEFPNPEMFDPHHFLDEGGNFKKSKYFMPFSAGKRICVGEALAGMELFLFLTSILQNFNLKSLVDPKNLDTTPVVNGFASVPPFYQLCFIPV
Sequence of CYP2D6 (P10635 whole entry): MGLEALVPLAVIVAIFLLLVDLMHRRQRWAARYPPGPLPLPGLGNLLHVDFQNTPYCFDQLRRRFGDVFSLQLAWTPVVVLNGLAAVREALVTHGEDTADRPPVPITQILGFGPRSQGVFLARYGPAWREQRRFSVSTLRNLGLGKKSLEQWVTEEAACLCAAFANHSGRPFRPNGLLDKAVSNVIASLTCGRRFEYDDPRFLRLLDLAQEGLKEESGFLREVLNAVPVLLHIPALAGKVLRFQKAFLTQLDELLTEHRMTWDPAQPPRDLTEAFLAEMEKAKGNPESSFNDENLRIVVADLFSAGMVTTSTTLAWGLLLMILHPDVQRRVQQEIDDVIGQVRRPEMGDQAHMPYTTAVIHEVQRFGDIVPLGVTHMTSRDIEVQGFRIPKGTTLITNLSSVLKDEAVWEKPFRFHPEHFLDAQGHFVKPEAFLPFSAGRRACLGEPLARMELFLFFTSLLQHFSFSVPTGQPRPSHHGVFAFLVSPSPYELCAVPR

## CCOC(=O)[C@H]1O[C@@H]1C(=O)N[C@@H](CC(C)C)C(=O)NCCC(C)C [E64d]
[1]
  effect on infection with SARS-CoV-2 pseudoparticles: could decrease infection

## N=C(N)c1cccc(C[C@H](NS(=O)(=O)c2cccc(-c3ccc(Cl)cc3Cl)c2)C(=O)N2CCC(CCN)CC2)c1.O=C(O)C(F)(F)F.O=C(O)C(F)(F)F [MI-432]
HSA
  interactions with HSA: no or only weak interactions
Human recombinant CYP3A4
  inhibition of CYP3A4: potent inhibitors of CYP3A4 at the nanomolar or low micromolar range
SARS-CoV-2
  effect on viral titers in human airway epithelial Calu-3 cells: efficiently reduced
  effect on viral replication in Calu-3 cells: inhibit viral replication

## COc1ccc(-c2cccc(S(=O)(=O)N[C@@H](Cc3cccc(C(=N)N)c3)C(=O)N3CCN(C(=O)NC4CCCCC4)CC3)c2)c(OC)c1 [MI-1900]
PHHs
  damage to PHHs: did not cause damage
[2]
  damage to human intestinal epithelial cells: did not cause damage
HSA
  interactions with HSA: no or only weak interactions
Human recombinant CYP3A4
  inhibition of CYP3A4: potent inhibitors of CYP3A4 at the nanomolar or low micromolar range
SARS-CoV-2
  effect on viral titers in human airway epithelial Calu-3 cells: efficiently reduced
  effect on viral replication in Calu-3 cells: inhibit viral replication

## N=C(N)NOCC[C@H](N)C(=O)O [canavanine]
[3]
  pKa: 7.04

## C=C[C@H]1C[N@@]2CC[C@H]1C[C@@H]2[C@@H](O)c1ccnc2ccc(OC)cc12 [quinidine]
CYP2D6
  effect on human microsomal CYP2D6 activity: significant inhibition

## O=C(O)COc1ccc(C(=O)c2cccs2)c(Cl)c1Cl [tienilic acid]
CYP2C9
  effect on human microsomal CYP2C9 activity: significant inhibition

## O=c1cc(-c2ccccc2)oc2c1ccc1ccccc12 [α-naphthoflavone]
CYP1A2 [4]
  effect on CYP1A2 activity in PHHs: significant inhibitory effects
CYP1A2 [5]
  effect on human microsomal CYP1A2 activity: significant inhibition

## aprotinin
SARS-CoV-2; 10 µM, 48 h post infection
  effect on virus replication in vitro: decreased the virus replication
SARS-CoV-2
  effect on viral replication in Calu-3 cells: inhibit viral replication
